Measurements published in ChEMBL document CHEMBL1157084, “Exploring the structural requirements for inhibition of the ubiquitin E3 ligase breast cancer associated protein 2 (BCA2) as a treatment for breast cancer” (J Med Chem, 2010).
Activity calls are given as the source filed them. The rule behind the calls is not given here.

Legend:
MCF7 [1] = experiment: Reduction of BCA2 protein expression in human MCF7 cells at IC100 after 16 hrs by Western blotting in presence of MG132; assay type: functional, cell-based
MCF7 [2] = experiment: Reduction of BCA2 protein expression in human MCF7 cells at IC100 after 16 hrs by Western blotting; assay type: functional, cell-based
MCF7 [3] = experiment: Antiproliferative activity against human MCF7 cells expressing BCA2 and estrogen receptor at IC50 concentration after 5 days by MTT assay in presence of 75 uM to 600 nM zinc chloride; assay type: functional, cell-based
In short: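 MCF-7 cells (BCA2+, ER+) grown in RPMI 1640 with 10% heat-inactivated FBS, 37 °C, 5% CO2, used in exponential growth. Drug given with zinc chloride across 600 nM–75 μM for 5 days, then MTT read-out. Vehicle-treated cells without ZnCl2 or drug set as 100% growth.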

Homo sapiens [4] = organism: Homo sapiens; experiment: Inhibition of wild type human recombinant His-BCA2 autoubiquitination expressed in Escherichia coli at 5 uM after 30 mins by Western blotting in presence of human recombinant E2 UbcH5b
In short: (§1)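 10 ng E. coli-expressed His-BCA2 preincubated 30 min at room temperature with compound (final 5 or 50 μM, DMSO stocks). Then added ATP, 1 μg ubiquitin, 20 ng rabbit E1 and 20 ng UbcH5b in Tris HCl pH 8.0 with DTT and MgCl2. Reaction 1 h at 30 °C, then SDS-PAGE on 4–20% gel and immunoblot with anti-ubiquitin antibody.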

K562 = experiment: Percentage of ALDH+ cells in human K562 cells at 15 uM after 45 mins by flow cytometry based method; conditions: K562, 0.75 h
[5] = Antiproliferative activity against human MCF10A cells after 72 hrs by MTT assay; assay type: cell-based; conditions: MCF-10A
In short: (§2)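 Each compound run in triplicate; actives repeated in three independent experiments, IC50 read from growth curves as mean ± SD. Cells in RPMI 1640 + 10% heat-inactivated FBS (MDA-MB-231/ER also with 1 mg/mL G418; MCF10A in MEGM), 37 °C, 5% CO2, exponential phase.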

MCF7 [6] = experiment: Reduction of BCA2 protein expression in human MCF7 cells at IC100 after 16 hrs by Western blotting in presence of cyclohexamide and MG132; assay type: functional, cell-based
MDA-MB-231 [7] = experiment: Antiproliferative activity against human MDA-MB-231 cells expressing BCA2 and ERalpha after 72 hrs by MTT assay; assay type: functional, cell-based; conditions: MDA-MB-231, 72 h; in short: as §2
MDA-MB-231 [8] = experiment: Antiproliferative activity against BCA2 and ER deficient human MDA-MB-231 cells after 72 hrs by MTT assay; assay type: functional, cell-based; conditions: MDA-MB-231, 72 h; in short: as §2
[9] = biological target: T1, Aldehyde dehydrogenase 1A1 (Homo sapiens) (UniProt P00352); experiment: Inhibition of ALDH1 in human K562 cells at 15 uM after 45 mins by flow cytometry based method relative to bodipy-aminoacetaldehyde; assay type: cell-based
T1 sequence (whole entry): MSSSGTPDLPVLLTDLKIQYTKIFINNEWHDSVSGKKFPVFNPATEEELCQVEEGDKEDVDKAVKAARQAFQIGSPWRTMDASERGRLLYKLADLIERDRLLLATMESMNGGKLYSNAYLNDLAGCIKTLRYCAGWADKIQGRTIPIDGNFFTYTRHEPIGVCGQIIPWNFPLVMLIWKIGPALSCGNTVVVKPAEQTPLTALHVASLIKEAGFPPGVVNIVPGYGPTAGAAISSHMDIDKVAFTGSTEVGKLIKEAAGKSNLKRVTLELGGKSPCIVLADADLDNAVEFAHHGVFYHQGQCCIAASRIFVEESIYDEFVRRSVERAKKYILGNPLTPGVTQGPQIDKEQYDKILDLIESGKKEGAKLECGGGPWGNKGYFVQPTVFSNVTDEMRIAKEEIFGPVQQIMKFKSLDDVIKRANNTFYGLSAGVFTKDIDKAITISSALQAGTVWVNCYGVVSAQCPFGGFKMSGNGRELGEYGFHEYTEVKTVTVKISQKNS

MCF7 [10] = experiment: Antiproliferative activity against human MCF7 cells expressing BCA2 and estrogen receptor after 72 hrs by MTT assay; assay type: functional, cell-based; conditions: MCF7, 72 h; in short: as §2
T47D = experiment: Antiproliferative activity against human T47D cells expressing BCA2 and estrogen receptor after 72 hrs by MTT assay; assay type: functional, cell-based; in short: as §2
[11] = biological target: E3 ubiquitin-protein ligase Mdm2 (Homo sapiens) (UniProt Q00987); experiment: Inhibition of recombinant RING-E3 ligase Mdm2 autoubiquitination at 5 to 50 uM after 30 mins by Western blotting in presence of human recombinant E2 UbcH5b
Homo sapiens [12] = organism: Homo sapiens; experiment: Inhibition of wild type human recombinant His-BCA2 autoubiquitination expressed in Escherichia coli at 50 uM after 30 mins by Western blotting in presence of human recombinant E2 UbcH5b; in short: as §1
MCF7 [13] = experiment: Reduction of BCA2 protein expression in human MCF7 cells at IC100 after 16 hrs by Western blotting in presence of cyclohexamide; assay type: functional, cell-based

Sequence of E3 ubiquitin-protein ligase Mdm2 (Homo sapiens) (Q00987 whole entry, looked up): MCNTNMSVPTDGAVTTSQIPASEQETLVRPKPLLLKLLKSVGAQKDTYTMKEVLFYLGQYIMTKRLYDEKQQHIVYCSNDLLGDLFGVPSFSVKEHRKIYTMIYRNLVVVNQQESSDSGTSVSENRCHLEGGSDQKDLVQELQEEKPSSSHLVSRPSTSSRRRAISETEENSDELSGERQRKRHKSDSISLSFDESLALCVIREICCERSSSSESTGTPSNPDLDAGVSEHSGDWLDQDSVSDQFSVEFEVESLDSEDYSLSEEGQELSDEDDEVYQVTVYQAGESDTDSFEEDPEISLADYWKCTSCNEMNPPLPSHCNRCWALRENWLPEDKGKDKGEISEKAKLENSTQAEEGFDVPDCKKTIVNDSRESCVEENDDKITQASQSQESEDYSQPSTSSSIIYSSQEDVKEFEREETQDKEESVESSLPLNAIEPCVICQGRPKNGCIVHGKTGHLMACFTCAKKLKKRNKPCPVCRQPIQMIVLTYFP

| SMILES | Activity (MCF7 [1]) | Activity (MCF7 [2]) | Activity (MCF7 [3]) | Activity (Homo sapiens [4]) | ALDH+ cells (%) at 15 µM (K562) | IC50 [5] | Activity (MCF7 [6]) | IC50 (MDA-MB-231 [7]) | IC50 (MDA-MB-231 [8]) | inhibition [9] | IC50 (MCF7 [10]) | IC50 (T47D) | Activity [11] | Activity (Homo sapiens [12]) | Activity (MCF7 [13]) |
| --- | --- | --- | --- | --- | --- | --- | --- | --- | --- | --- | --- | --- | --- | --- | --- |
| S=C(SSC(=S)N1CCCCC1)N1CCCCC1 [BIS(PIPERIDINYLTHIOCARBONYL)DISULFIDE] | Active | Active | inactive | inactive | 8.3% | > 10000 nM | Active | 590 nM | > 10000 nM | 79.5% | 30 nM | 270 nM | inactive | Active | Active |
| CCC(C)SSC(=S)N(CC)CC (stereo unspecified) |  |  |  |  |  | > 10000 nM |  | 2100 nM | 6000 nM |  | 450 nM | 200 nM |  |  |  |
| CCN(CC)C(=S)SSc1ccc(C(=O)O)cc1 |  |  |  |  |  | > 10000 nM |  | 550 nM | 6300 nM |  | 500 nM | 150 nM |  |  |  |
| S=C(SSC1CCCCC1)N1CCCCC1 |  |  |  |  |  | > 10000 nM |  | 2300 nM | 6700 nM |  | 600 nM | 250 nM |  |  |  |
| S=C(SSC(=S)N1CCCC1)N1CCCC1 [BIS(PYRROLIDINYLTHIOCARBONYL)DISULFIDE] |  |  |  | inactive | 39% | > 10000 nM |  | 250 nM | > 10000 nM | 3.4% | 380 nM | 280 nM | inactive | Active |  |
| S=C(SSC1CCCCC1)N1CCCC1 |  |  |  |  |  | > 10000 nM |  | 250 nM | 4700 nM |  | 1400 nM | 1350 nM |  |  |  |
| CN1CCN(C(=S)SSC(=S)N2CCN(C)CC2)CC1 |  |  |  |  |  | > 10000 nM |  | 290 nM | 3000 nM |  | 350 nM | 330 nM |  |  |  |
| CCCCCCSSC(=S)N(CC)CC [DIETHYLCARBAMO(DITHIOPEROXO)THIOATE] | Active | Active | inactive | inactive | 36.5% | > 10000 nM | Active | 350 nM | > 10000 nM | 9.8% | 430 nM | 230 nM | inactive | Active | Active |
| Cc1cc(C)n2c1C=C1C=CC(CCC(=O)NCC=O)=[N+]1[B-]2(F)F |  |  |  |  | 40.4% |  |  |  |  | 0% |  |  |  |  |  |
| CCN(CC)C(=S)SSC(C)C [ISOPROPYL DIETHYLCARBAMO(DITHIOPEROXO)THIOATE] |  |  |  |  |  | > 10000 nM |  | 250 nM | 960 nM |  | 390 nM | 230 nM |  |  |  |
| CCN(CC)C(=S)SSC1CCCCC1 [CYCLOHEXYL DIETHYLCARBAMO(DITHIOPEROXO)THIOATE] |  |  |  |  |  | > 10000 nM |  | 280 nM | 960 nM |  | 300 nM | 180 nM |  |  |  |
| C1CN(SSN2CCOCC2)CCO1 [DITHIODIMORPHOLINE] |  |  |  |  |  | > 10000 nM |  | > 10000 nM | > 10000 nM |  | > 10000 nM | > 10000 nM |  |  |  |
| CCCCSSC(=S)N(CC)CC [BUTYL DIETHYLCARBAMO(DITHIOPEROXO)THIOATE] |  |  |  |  |  | > 10000 nM |  | 300 nM | 7400 nM |  | 400 nM | 150 nM |  |  |  |
| CCN(CC)C(=S)SSCCO |  |  |  | inactive |  | > 10000 nM |  | 2750 nM |  | 8.6% | 500 nM | 300 nM | inactive | Active |  |
| CCCCSSC(=S)N1CCCCC1 |  |  |  |  |  | > 10000 nM |  | 390 nM | 8000 nM |  | 650 nM | 350 nM |  |  |  |
| CCN(CC)C(=S)SSC(=S)N(CC)CC |  |  | inactive | inactive | 17.3% | 10000 nM |  | 320 nM | > 10000 nM | 57.3% | 100 nM | 170 nM | inactive | Active |  |
